Source: ChEMBL document CHEMBL5137045, “Discovery of 2-(furan-2-ylmethylene)hydrazine-1-carbothioamide derivatives as novel inhibitors of SARS-CoV-2 main protease” (Eur J Med Chem, 2022)
The source made the active and inactive calls. No cut-off for these calls is given here.

Experiments:
[1] = target: T1, Replicase polyprotein 1ab (Severe acute respiratory syndrome coronavirus 2, UniProt P0DTD1); experiment: Inhibition of SARS CoV-2 main protease using DABCYL-KTSAVLQSGFRKM-E(EDANS)-NH2 as substrate preincubated for 30 mins followed by substrate addition and measured after 20 mins
[2] = target: Replicase polyprotein 1ab (Severe acute respiratory syndrome coronavirus 2) (UniProt P0DTD1); experiment: Inhibition of SARS CoV-2 main protease at 50 uM using DABCYL-KTSAVLQSGFRKM-E(EDANS)-NH2 as substrate preincubated for 30 mins followed by substrate addition and measured after 20 mins relative to control; details: time 50.0 min
Summary of the method: (§1)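 FRET protease assay in 40 mM PBS, 100 mM NaCl, 1 mM EDTA, 0.1% Triton, pH 7.3. M^pro (0.5 μM) was preincubated with inhibitor 30 min at room temperature, then 20 μM substrate was added. Cleavage fluorescence (ex 360/em 460 nm) was read for 20 min. This covers preliminary screening and IC50; IC50 from Hill1 fit.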

[3] = target: Replicase polyprotein 1ab (Severe acute respiratory syndrome coronavirus 2) (UniProt P0DTD1); experiment: Covalent binding affinity to SARS CoV-2 main protease at 15 uM incubated for 3 hrs by Quadrupole-TOF LC-MS/MS analysis
Summary of the method: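 Protease (2 μM) was co-incubated with 15 μM inhibitor on ice for 3 h. The complex was run on Q-TOF LC-MS/MS, and raw mass signal was deconvoluted to give total protein mass.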

[4] = target: T1, Replicase polyprotein 1ab; experiment: Inhibition of SARS CoV-2 main protease using DABCYL-KTSAVLQSGFRKM-E(EDANS)-NH2 as substrate preincubated for 180 mins followed by substrate addition
Summary of the method: (§2)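 Time-dependence: M^pro was preincubated with various inhibitor concentrations for different times at room temperature before fluorogenic substrate addition. Activity was read as in the standard FRET assay.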

Procathepsin L = Procathepsin L (Homo sapiens, UniProt P07711); experiment: Inhibition of human Cathepsin L using Ac-FR-AFC as fluorescent substrate preincubated for 15 mins followed by substrate addition and measured after 30 mins by fluorescent microplate reader analysis
Procathepsin L, sequence (P07711 whole entry): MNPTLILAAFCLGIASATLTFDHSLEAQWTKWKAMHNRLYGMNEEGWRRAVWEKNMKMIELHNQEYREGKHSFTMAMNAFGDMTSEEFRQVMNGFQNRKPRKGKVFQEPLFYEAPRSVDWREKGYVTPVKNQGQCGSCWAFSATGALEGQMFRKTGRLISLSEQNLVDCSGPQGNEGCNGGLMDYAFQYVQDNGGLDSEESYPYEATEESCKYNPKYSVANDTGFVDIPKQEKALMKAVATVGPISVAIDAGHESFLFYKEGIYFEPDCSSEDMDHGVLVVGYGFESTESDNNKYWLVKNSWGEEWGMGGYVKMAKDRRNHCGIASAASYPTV

[5] = target: T1, Replicase polyprotein 1ab; experiment: Inhibition of SARS CoV-2 main protease using DABCYL-KTSAVLQSGFRKM-E(EDANS)-NH2 as substrate preincubated for 5 mins followed by substrate addition; summary of the method: as §2
Vero = experiment: (§3) Cytotoxicity against African green monkey Vero cells assessed as reduction in cell viability measured after 48 hrs by MTT assay; format: toxicity, cell-based; details: chlorocebus sabaeus, vero, 48 h
Summary of the method: (§4)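 MTT viability assay. Vero cells were kept in MEM and MDCK cells in DMEM, each with 10% FBS and 100 U/mL penicillin/streptomycin, humidified, 5% CO2. Cells were seeded, incubated 18 h, then given compound; vehicle served as blank.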

MDCK = experiment: Cytotoxicity against MDCK cells assessed as reduction in cell viability incubated for 48 hrs by MTT assay; format: toxicity, cell-based, Canis lupus familiaris; details: dog; summary of the method: as §4
[6] = target: Replicase polyprotein 1ab (Severe acute respiratory syndrome coronavirus 2) (UniProt P0DTD1); experiment: Non-competitive inhibition of SARS CoV-2 main protease using DABCYL-KTSAVLQSGFRKM-E(EDANS)-NH2 as substrate at varying concentrations preincubated for 3 hrs followed by substrate addition by Lineweaver-burk plot analysis
Summary of the method: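 Kinetics: 0.5 μM M^pro was preincubated 3 h with DMSO or inhibitor, then varying fluorogenic substrate concentrations started the reaction. Three replicates, curve-fitted.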

[7] = target: T1, Replicase polyprotein 1ab; experiment: Inhibition of SARS CoV-2 main protease using DABCYL-KTSAVLQSGFRKM-E(EDANS)-NH2 as substrate preincubated for 30 mins followed by substrate addition; summary of the method: as §1
[8] = target: Replicase polyprotein 1ab (Severe acute respiratory syndrome coronavirus 2) (UniProt P0DTD1); experiment: Reversible inhibition of SARS CoV-2 main protease at 100 uM incubated for 180 mins by ultrafiltration assay
Summary of the method: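 Reversibility: 10 μM M^pro was incubated with 100 μM inhibitor for 180 min and split into four portions, each ultrafiltered a different number of times. Each round added an equal volume of assay buffer, 5 min, 4 °C, 12,000 rpm. Retained protease was diluted to 0.5 μM and assayed for activity; three replicates averaged.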

[9] = as §3; format: toxicity, cell-based; details: chlorocebus sabaeus, Vero cells; summary of the method: as §4
[10] = target: T1, Replicase polyprotein 1ab; experiment: Binding affinity to SARS-CoV-2 main protease assessed as dissociation constant by SPR analysis
Summary of the method: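 SPR with M^pro immobilised and an empty first flow channel as reference. Compounds were injected for 60 s at 0.2–100 μM for binding (50 μM for screening). Dissociation was followed for 100–200 s at 30 μL/min. […] K_D came from a 1:1 kinetic binding fit.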

Compound	IC50 [1] [µM]	inhibition [2] [%]	other results
NC(=S)N/N=C/c1ccc(-c2cccc(C(=O)O)c2)o1	10.9	85.1	
NC(=S)N/N=C/c1ccc(-c2cnc3ccccc3c2)o1	10.3	88.9	
NC(=S)N/N=C/c1ccc(-c2cccc([N+](=O)[O-])c2)o1	8.08	81.6	
Cc1c(NC(=S)N/N=C/c2ccc(-c3ccc([N+](=O)[O-])cc3)o2)c(=O)n(-c2ccccc2)n1C	10.8	95	
NC(=S)N/N=C/c1ccc(-c2cc(C(=O)O)ccc2Cl)o1	10	97.2	
NC(=S)N/N=C/c1cc(-c2ccc(C(=O)O)cc2)co1	24.6	90.9	
NC(=O)c1ccc(-c2ccc(/C=N/NC(N)=S)o2)cc1	4	94.2	
Cc1cc([N+](=O)[O-])c(-c2ccc(/C=N/NC(=O)c3nonc3N)o2)cc1Cl	25	70.9	
NC(=S)N/N=C/c1ccc(-c2ccncc2)o1	7.09	95.4	
NC(=S)N/N=C/c1ccc(-c2ccc(C(=O)O)c(O)c2)o1	1.57	102	Activity [3]: Active; IC50 [4]: 0.85 µM; IC50 (Procathepsin L): 16.3 µM; IC50 [5]: 42.8 µM; CC50 (Vero): > 100 µM; CC50 (MDCK): > 100 µM; inhibition [6]: Active; IC50 [7]: 6.18 µM; inhibition [8]: Active
NC(=S)N/N=C/c1ccc(-c2ccc(F)nc2)o1	8.76	97.4	
NC(=S)N/N=C/c1ccc(-c2ccc3cccnc3c2)o1	10.4	92.3	
NC(=S)N/N=C/c1ccc(-c2ccc(O)c(C(=O)O)c2)o1	9.09	115	
NC(=S)N/N=C/c1ccc(-c2ccc(C(=O)O)cc2)s1	5.78	95.1	
N#Cc1cc(-c2ccc(/C=N/NC(N)=S)o2)ccc1O	4.14	107	
NC(=S)N/N=C/c1ccc(-c2ccc(C(=O)O)c(Cl)c2)o1	32.5	89	
COc1ccc(-c2ccc(/C=N/NC(N)=S)o2)cc1OC	5.81	102	
NC(=S)N/N=C/c1ccc(Cc2ccccc2)o1	1.55	100	IC50 (Procathepsin L): 8.09 µM; CC50 at 48 h [9]: 100 µM; CC50 (MDCK): > 100 µM
NC(=S)N/N=C/c1ccc(-c2ccc(S(N)(=O)=O)cc2)o1	5.39	98.5	
NC(=S)N/N=C/c1ccc(-c2ccc(Cl)c(C(=O)O)c2)o1	25.4	93.6	
NC(=S)N/N=C/c1cccc(-c2ccc(C(=O)O)cc2)c1	5.44	99.2	
NC(=S)N/N=C/c1ccc(-c2ccc(C(=O)O)cc2)o1	17.5	89.4	

Compound	IC50 [1] [µM]	inhibition [2] [%]	other results
NC(=S)N/N=C/c1ccc(-c2ccc(C(=O)O)cc2F)o1	8.14	101	
NC(=S)N/N=C/c1ccc(-c2ccccc2)o1	4.05	100	
Nc1nonc1-c1nc2ccccc2n1CC(=O)N/N=C/c1ccc(-c2cccc(C(=O)O)c2)o1	21.3	65	Kd [10]: 27.7 µM
Cc1cc(-c2ccc(/C=N/NC(=O)C(NC(=O)Cc3ccco3)C(C)C)o2)cc([N+](=O)[O-])c1C (stereo unspecified)		62.8	
COc1c(C(=O)O)cccc1-c1ccc(/C=N/NC(N)=S)o1		79.8	
Cc1c(NC(=S)NC(=O)c2cncc(Br)c2)c(=O)n(-c2ccccc2)n1C		< 20	
C=CCNC(=S)N/N=C/c1ccc(-c2cc(C(=O)O)cc(C(=O)O)c2)o1		34.2	
NC(=S)N/N=C/c1ccc(-c2ccc(Cl)c(Cl)c2)o1		49.8	
Nc1nnnn1CC(=O)N/N=C/c1ccc(-c2ccccc2C(=O)O)o1		34.5	
Cc1ccc(C(=O)NC(=S)Nc2c(C)n(C)n(-c3ccccc3)c2=O)cc1		< 20	
NC(=S)N/N=C/c1ccc(-c2ccc([N+](=O)[O-])cc2)o1	9.69	81.1	
Cc1cccc(C)c1OCC(=O)N/N=C/c1ccc([N+](=O)[O-])o1		< 20	
O=C(CNC(=O)c1ccccc1F)N/N=C/c1ccc([N+](=O)[O-])o1		< 20	
Cc1cc(-c2ccc(/C=N/NC(=O)Cn3nnnc3N)o2)c([N+](=O)[O-])cc1C	17.5	86	
O=[N+]([O-])c1ccc(-c2ccc(/C=N/c3cccc(-c4nc5ccccc5o4)c3)o2)cc1		21.3	
CCOC(=O)N/N=C/c1ccc(-c2cccc(C(=O)O)c2)o1		29.4	
O=C(O)c1cccc(-c2ccc(/C=N/NC(=S)Nc3ccc(Cl)cc3)o2)c1		43.8	
Cc1cc(C(=O)O)ccc1-c1ccc(/C=N/NC(N)=S)o1	4.69	98.5	
O=C(CNc1ccc2ccccc2c1)N/N=C/c1ccc(-c2ccc([N+](=O)[O-])cc2)o1		23	
NC(=S)N/N=C/c1ccc(-c2cccc(C(=O)O)c2Cl)o1	40.6	84.4	
COc1cc([N+](=O)[O-])ccc1-c1ccc(/C=N/NC(=O)Cn2c3ccccc3c(=O)c3ccccc32)o1		26	
O=C(CSc1nnnn1-c1ccccc1)N/N=C/c1ccc(-c2ccccc2C(=O)O)o1		45.3	
